Compound activity from PubChem.
The list is not random: actives were taken first. Their share in the collection is about 4.1%.
KCNQ1 act: human KCNQ1 channel potentiation or activation | P51787 | CHO-K1 KCNQ1, thallium flux FluxOR fluorescence; stronger effect = higher value | B-score at 10 µM | hit rate 0.35% among 310,000;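 active = fluorescence ratio B-score, a plate-corrected score, at least three library SD, with initial intensity B-score within 5 SD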
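Medium – assay buffer, equal DMSO in all wells · Material – CHO-K1 cell line with stable KCNQ1 potassium channel expression · Signal – kinetic FluxOR thallium fluorescence, 10-s 1-Hz baseline, 110-s post-stimulus read · Compound – single concentration per compound, DMSO matched to controls · Schedule – 37 °C overnight plating, 90-min dark dye load, 20-min compound pretreatment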
KCNQ1 inh: human KCNQ1 channel inhibition | AID 2642 | P51787 | B-score at 10 µM | CHO-K1 KCNQ1, FluxOR thallium flux fluorescence; stronger effect = higher value | hit rate 1.3% among 310,000;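 active = compounds whose thallium flux B-score, printed positive for inhibition, exceeds three library SD while starting fluorescence stays within three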;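 note: channel opened by potassium depolarization with thallium stimulus after 20 min compound exposure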
KCNK9 inh: blocks the human KCNK9 two-pore domain potassium channel | Q9NPC2 | HEK293 KCNK9, FluxOR thallium flux fluorescence; stronger effect = lower value | B-score at 10 µM | hit rate 1.2% among 310,000 | AID 488922;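 active = ratio B-score over 3 SD below the library mean, with starting fluorescence within 5 SD of its mean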;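 note: negative B-score means less thallium flux so channel inhibition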
KCNK3 inh: human KCNK3 channel inhibition, primary screen; O14649; CHO-KCNK3 thallium flux, FluxOR fluorescence; stronger effect = lower value; B-score at 10 µM; hit rate 0.84% among 340,000; AID 602410;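 active = B-score under library mean minus 4 SD, starting fluorescence ratio at most library mean plus 5 SD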;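 note: more negative B-score means stronger inhibition of thallium flux through KCNK3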
Cl transport mod: KCC2 (human) Cl- transport modulation | Q9H2X9 | KCC2 cells, thallium flux FluoZin-2 fluorescence | B-score of Tl+ flux slope (higher = more flux/activation; lower = inhibition) at 10 µM | hit rate 2.2% among 190,000 | AID 1456;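 active = thallium flux slope and its plate-corrected score both differing from the plate sample mean at a set confidence after two filtering rounds, in either direction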;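 note: slope of fluorescence scaled to starting intensity during 10 to 20 s after thallium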
hERG rescue: hERG (human) protection from proarrhythmic block. CHO-hERG, FluxOR thallium flux, dofetilide IC70 present. hit rate 0.51% among 310,000. Q12809. activation (rescue from dofetilide block), less the hit threshold, % at 10 µM. AID 1511;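 active = activation above the mean of controls blocked by dofetilide plus 5 SD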;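 note: thallium influx through hERG after potassium depolarization seen as dye fluorescence rise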
KCNK9 block conf: confirmation of human KCNK9 potassium channel inhibitors. shares compounds with KCNK9 inh. HEK293 KCNK9 cells, FluxOR thallium flux fluorescence. inhibition, % at 10 µM. hit rate 43% among 4,900. AID 492992;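 active = thallium signal inhibited by more than 5 SD of the compound-free buffer control wells, on both duplicate plates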;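 note: 0% = assay buffer control wells without compound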
Kir21 sel: mouse Kir2.1 off-target activity of KCNK9 modulators; shares compounds with KCNK9 inh; Kir2.1 cells, FluxOR thallium flux fluorescence; inhibition, % at 10 µM; hit rate 4% among 4,900;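 active = thallium signal drop more than 5 SD beyond the mean of the no-compound control wells, seen in both duplicate plates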;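 note: signal is fluorescence rise after thallium addition divided by baseline fluorescence; plate controls were assay buffer only for no effect and full block by chlorpromazine control for full effect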
Target sequence (P35561 whole entry, looked up): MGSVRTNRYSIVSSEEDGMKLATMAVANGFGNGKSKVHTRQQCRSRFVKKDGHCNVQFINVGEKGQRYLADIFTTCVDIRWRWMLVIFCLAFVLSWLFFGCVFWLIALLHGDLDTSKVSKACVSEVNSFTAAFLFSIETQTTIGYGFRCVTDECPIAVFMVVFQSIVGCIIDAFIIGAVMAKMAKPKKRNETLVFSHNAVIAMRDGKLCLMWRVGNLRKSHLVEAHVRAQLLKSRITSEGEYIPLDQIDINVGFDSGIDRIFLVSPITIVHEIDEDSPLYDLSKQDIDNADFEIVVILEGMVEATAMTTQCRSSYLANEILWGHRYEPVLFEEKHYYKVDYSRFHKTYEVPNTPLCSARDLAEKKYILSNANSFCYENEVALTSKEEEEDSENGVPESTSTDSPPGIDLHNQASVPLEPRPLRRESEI
HEK293 Tl ctr: non-induced cell nonspecific activity of KCNK9 modulators; shares compounds with KCNK9 inh; non-induced KCNK9-HEK293, FluxOR thallium flux; inhibition, % at 10 µM; hit rate 40% among 4,900; AID 492997;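 active = thallium signal drop beyond 5 SD of the untreated control mean, on both duplicate plates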;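 note: plate controls were buffer only IC0 wells for no effect and SID17386958 at its maximal inhibitory level for full effect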
* hit, by the source's call; ! = not active in a repeat.

How did CCOc1ccc(C(C)=O)cc1CSc1nnc(-c2ccoc2C)n1N do in these assays?
KCNQ1 act: inactive; KCNQ1 inh: inactive; KCNK9 inh: -9.2*; KCNK3 inh: inactive; Cl transport mod: 0.44; hERG rescue: -9; KCNK9 block conf: 45%*; Kir21 sel: inactive; HEK293 Tl ctr: 30%*

What do the screens show for `O=C(CNC(=S)NC(=O)c1ccc(Cl)cc1)c1ccccc1`?
KCNQ1 act: inactive; KCNQ1 inh: inactive; KCNK9 inh: inactive; KCNK3 inh: inactive; Cl transport mod: 1.8; hERG rescue: -11

What do the screens show for `Cc1ccc(S(=O)(=O)N2CCOC2CNC(=O)C(=O)NCc2ccc(Cl)cc2)cc1` (stereo not drawn)?
KCNQ1 act: inactive; KCNQ1 inh: inactive; KCNK9 inh: inactive; KCNK3 inh: inactive; hERG rescue: -6

Results for CCOC(=O)C1=C(C)N=C2SCCC(=O)N2C1c1cccs1 (stereo not drawn) ?
KCNQ1 act: inactive; KCNQ1 inh: inactive; KCNK9 inh: inactive; KCNK3 inh: inactive; Cl transport mod: -0.48; hERG rescue: -1

How did Cc1ccc2nc(NNC(=O)c3ccc(S(=O)(=O)N4CCc5ccccc5C4)cc3)sc2c1 do in these assays?
KCNQ1 act: inactive; KCNQ1 inh: 7*; KCNK9 inh: inactive; KCNK3 inh: inactive; Cl transport mod: -0.67; hERG rescue: -4; KCNK9 block conf: inactive; Kir21 sel: inactive; HEK293 Tl ctr: inactive

How did CCCCC(=NCCc1c(C)[nH]c2ccccc12)C1=C(O)CC(c2ccccc2)CC1=O (stereo not drawn) do in these assays?
KCNQ1 act: inactive; KCNQ1 inh: inactive; KCNK9 inh: inactive; KCNK3 inh: inactive; Cl transport mod: 0.39; hERG rescue: -10; KCNK9 block conf: inactive; Kir21 sel: inactive; HEK293 Tl ctr: inactive

What do the screens show for `CCN(CC)c1ccc(S(=O)(=O)N2CCOCC2)cc1NC(=O)CN1CCc2ccccc2C1`?
KCNQ1 act: inactive; KCNQ1 inh: inactive; KCNK9 inh: -10*; KCNK3 inh: inactive; Cl transport mod: -0.22; hERG rescue: -3; KCNK9 block conf: 51%*; Kir21 sel: inactive; HEK293 Tl ctr: inactive

Results for COc1cccc(N2C(=O)CC(N3CCN(S(=O)(=O)c4ccccc4[N+](=O)[O-])CC3)C2=O)c1 (stereo not drawn) ?
KCNK3 inh: inactive

How did CN(C)CCn1c(=O)n(-c2ccc(F)cc2)c(=O)c2c3c(sc21)CCCCC3 do in these assays?
KCNQ1 act: inactive; KCNQ1 inh: inactive; KCNK9 inh: inactive; KCNK3 inh: inactive; Cl transport mod: -0.99; hERG rescue: -8

Results for CCn1c(SCC(=O)Nc2cc(C)on2)nc2c(c1=O)SC(C)C2 (stereo not drawn) ?
KCNQ1 act: inactive; KCNQ1 inh: inactive; KCNK9 inh: inactive; KCNK3 inh: inactive; Cl transport mod: -0.21; hERG rescue: -3

Results for COc1ccc(CCNc2nc(C)nc3c2nnn3Cc2ccccc2)cc1 ?
KCNQ1 act: inactive; KCNQ1 inh: inactive; KCNK9 inh: inactive; KCNK3 inh: inactive; hERG rescue: -2; KCNK9 block conf: inactive; Kir21 sel: inactive; HEK293 Tl ctr: inactive

What do the screens show for `COc1ccccc1OCCCOc1ccc([N+](=O)[O-])cc1Cl`?
KCNQ1 act: inactive; KCNQ1 inh: inactive; KCNK9 inh: inactive; KCNK3 inh: inactive; hERG rescue: -6; KCNK9 block conf: inactive; Kir21 sel: inactive; HEK293 Tl ctr: 36%*

What do the screens show for `CC(C)C(NC(=O)c1c(F)cccc1F)C(=O)N1CCN(S(=O)(=O)/C=C/c2ccccc2)CC1` (stereo not drawn)?
KCNK3 inh: inactive

What do the screens show for `OCCN1CCN(C2Cc3cc(Cl)ccc3Sc3ccc(Cl)cc32)CC1` (stereo not drawn) (tested in a mixture with another compound)?
KCNQ1 act: inactive; KCNQ1 inh: 7*; KCNK9 inh: -8.6*; KCNK3 inh: inactive; Cl transport mod: 0.22; hERG rescue: -22; KCNK9 block conf: inactive; Kir21 sel: inactive; HEK293 Tl ctr: inactive
